Tests used:
[1] = system: Rattus norvegicus; assay: Antineuropathic pain activity in po dosed Sprague-Dawley rat chronic constriction injury model assessed as inhibition of thermal hypersensitivity measured on day 15 relative to sham-treated control; assay type: functional
Outline: (§1)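 Sprague-Dawley rats, sciatic nerve chronic constriction injury (four loose 4-0 silk ligatures, chloral hydrate anaesthesia); sham has nerve exposed without ligation. Model confirmed on day 14. Oral dosing in 0.5% methylcellulose, 10 mL/kg, twice daily on days 15–18. Read after first dose (day 15) and last dose (day 18). Von Frey withdrawal threshold and radiant-heat plantar withdrawal latency (30 s cutoff), each paw sampled four times and averaged; 10 rats/group.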

[2] = system: Mus musculus; assay: Antinociceptive activity in Kun Ming mouse pain model assessed as reduction in licking and biting time during phase-1 at 80 mg/kg, ip administered 15 mins prior to formalin challenge relative to vehicle-treated control; assay type: functional; settings: route intraperitoneal
Outline: (§2)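 Kun Ming mice (20 ± 2.0 g), 10–12 per group, given vehicle (30% PEG 400) or drug ip at 10 mL/kg 15 min before intraplantar formalin. Time spent licking or biting the injected paw scored at 0–5 min (phase I) and 15–45 min (phase II). Effect (%) = (LTV − LTD)/LTV × 100.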

[3] = target: Sigma non-opioid intracellular receptor 1 (Cavia porcellus, UniProt Q60492); assay: Displacement of [3H]-(+)-pentazocine from sigma-1 receptor in Dunkin Hartley guinea pig brain membranes after 180 mins by liquid scintillation counting analysis; set-up: species or system Membrane
[4] = system: Rattus norvegicus; assay: Antineuropathic pain activity in po dosed Sprague-Dawley rat chronic constriction injury model assessed as inhibition of mechanical allodynia measured on day 15 relative to sham-treated control; assay type: functional; outline: as §1
[5] = target: Transient receptor potential cation channel subfamily V member 1 (Homo sapiens) (UniProt Q8NER1); assay: Inhibition of from human TRPV-1 channel expressed in HEK293 cells at 1 uM after 5 mins by electrophysiological analysis; assay type: cell-based
[6] = AUC (0 to 24 hrs) in Sprague-Dawley rat at 320 mg/kg, po by HPLC/MS/MS analysis; assay type: ADME, organism-based; set-up: time < 24 hr, dose 320 mg/kg, route oral; settings: plasma
Outline: (§3)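 Sprague-Dawley rats (250 ± 5.0 g), n = 8/group, dosed iv via lateral tail vein at 16 mg/kg in 100% saline or by oral gavage at 320 mg/kg as suspension in 0.5% methylcellulose. Serial tail-vein blood into heparinized tubes at 30 min, 1, 2, 3, 4, 5, 6, 7 and 24 h. Plasma treated by acetonitrile protein precipitation, then HPLC/MS on C18 column, 40 °C.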

[7] = target: Histamine H1 receptor (Cavia porcellus) (UniProt P31389); assay: Displacement of [3H]-mepyramine from guinea pig cerebellum histamine H1 receptor at 1 uM after 60 mins by liquid scintillation counting analysis
[8] = target: Adrenergic receptor alpha-1 (Rattus norvegicus) (UniProt P15823+P23944+P43140); assay: Displacement of [3H]-prazosin from rat cerebral cortex adrenergic alpha-1 receptor at 1 uM after 60 mins by liquid scintillation counting analysis; assay type: tissue-based
[9] = system: Rattus norvegicus; assay: Cmax in Sprague-Dawley rat at 16 mg/kg, iv by HPLC/MS/MS analysis; assay type: ADME, organism-based; set-up: dose 16 mg/kg, route intravenous; settings: in vivo; outline: as §3
[10] = AUC (0 to infinity) in Sprague-Dawley rat at 16 mg/kg, iv by HPLC/MS/MS analysis; settings: plasma
[11] = system: Mus musculus; assay: Antinociceptive activity in ip dosed Kun Ming mouse pain model assessed as reduction in licking and biting time during phase-1 administered 15 mins prior to formalin challenge relative to vehicle-treated control; assay type: functional; outline: as §2
[12] = target: 5-hydroxytryptamine receptor 2A (Rattus norvegicus) (UniProt P14842); assay: Displacement of [3H]-ketanserin from rat cerebral cortex 5-HT2A receptor at 1 uM after 15 mins by liquid scintillation counting analysis; assay type: tissue-based
Sequence of 5-hydroxytryptamine receptor 2A (Rattus norvegicus) (P14842 whole entry): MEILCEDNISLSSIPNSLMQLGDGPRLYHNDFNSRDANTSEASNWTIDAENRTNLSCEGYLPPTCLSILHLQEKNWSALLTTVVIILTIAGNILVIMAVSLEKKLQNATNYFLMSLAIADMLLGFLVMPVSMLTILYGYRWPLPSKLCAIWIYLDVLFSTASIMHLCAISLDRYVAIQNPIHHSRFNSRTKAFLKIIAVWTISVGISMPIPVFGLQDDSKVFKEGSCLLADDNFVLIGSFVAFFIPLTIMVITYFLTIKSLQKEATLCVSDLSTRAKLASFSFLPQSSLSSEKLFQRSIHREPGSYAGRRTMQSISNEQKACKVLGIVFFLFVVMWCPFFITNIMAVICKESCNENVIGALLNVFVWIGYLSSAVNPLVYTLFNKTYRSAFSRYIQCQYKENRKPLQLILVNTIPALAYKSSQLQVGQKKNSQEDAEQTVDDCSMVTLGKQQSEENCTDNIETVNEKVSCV

Sequence of Transient receptor potential cation channel subfamily V member 1 (Homo sapiens) (Q8NER1 whole entry): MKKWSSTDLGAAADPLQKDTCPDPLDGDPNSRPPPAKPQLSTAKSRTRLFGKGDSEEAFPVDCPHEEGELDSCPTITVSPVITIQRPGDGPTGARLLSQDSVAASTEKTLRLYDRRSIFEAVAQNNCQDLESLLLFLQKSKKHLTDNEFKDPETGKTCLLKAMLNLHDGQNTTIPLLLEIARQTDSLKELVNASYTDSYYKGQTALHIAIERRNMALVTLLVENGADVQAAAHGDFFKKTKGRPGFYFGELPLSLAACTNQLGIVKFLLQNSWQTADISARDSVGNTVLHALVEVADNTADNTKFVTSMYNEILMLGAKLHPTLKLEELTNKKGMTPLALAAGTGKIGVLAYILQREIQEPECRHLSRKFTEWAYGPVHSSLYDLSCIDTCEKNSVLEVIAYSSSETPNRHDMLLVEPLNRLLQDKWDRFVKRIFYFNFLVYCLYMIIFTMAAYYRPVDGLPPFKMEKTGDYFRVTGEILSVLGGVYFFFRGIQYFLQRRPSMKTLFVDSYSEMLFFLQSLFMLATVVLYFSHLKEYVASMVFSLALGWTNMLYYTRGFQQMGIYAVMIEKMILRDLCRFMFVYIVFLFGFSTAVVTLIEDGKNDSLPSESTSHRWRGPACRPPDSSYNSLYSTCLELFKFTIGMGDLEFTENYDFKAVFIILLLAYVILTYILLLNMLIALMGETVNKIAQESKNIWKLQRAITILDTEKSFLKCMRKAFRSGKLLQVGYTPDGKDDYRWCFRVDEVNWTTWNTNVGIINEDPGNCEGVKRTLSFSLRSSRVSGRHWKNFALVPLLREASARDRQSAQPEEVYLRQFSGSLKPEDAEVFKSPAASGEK
Sequence of Sigma non-opioid intracellular receptor 1 (Q60492 whole entry): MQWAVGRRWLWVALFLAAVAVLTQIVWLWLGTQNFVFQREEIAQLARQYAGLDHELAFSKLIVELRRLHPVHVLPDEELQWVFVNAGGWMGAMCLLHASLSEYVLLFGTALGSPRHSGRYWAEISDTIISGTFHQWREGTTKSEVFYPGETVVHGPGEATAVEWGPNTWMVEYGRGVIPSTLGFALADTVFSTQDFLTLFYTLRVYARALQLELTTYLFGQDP
Sequence of Histamine H1 receptor (Cavia porcellus) (P31389 whole entry): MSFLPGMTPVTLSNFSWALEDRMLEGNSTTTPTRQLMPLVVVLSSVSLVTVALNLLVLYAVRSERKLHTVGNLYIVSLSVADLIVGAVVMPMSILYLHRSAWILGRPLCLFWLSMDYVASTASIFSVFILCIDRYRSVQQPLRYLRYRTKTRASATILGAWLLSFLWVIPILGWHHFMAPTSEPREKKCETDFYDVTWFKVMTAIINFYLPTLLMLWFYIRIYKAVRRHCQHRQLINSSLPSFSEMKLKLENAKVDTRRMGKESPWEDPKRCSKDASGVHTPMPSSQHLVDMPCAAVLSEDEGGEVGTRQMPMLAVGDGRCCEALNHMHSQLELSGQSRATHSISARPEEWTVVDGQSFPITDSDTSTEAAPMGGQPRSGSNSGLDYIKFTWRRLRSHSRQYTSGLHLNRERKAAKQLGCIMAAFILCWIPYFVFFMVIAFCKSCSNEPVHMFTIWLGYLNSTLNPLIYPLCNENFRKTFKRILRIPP

**Q.** What does the source list for `Cc1nc(-c2ccc(Cl)cc2)nc(OCCCN2CCCCC2)c1Cl`?
**A.** inhibition [1]: Dose-dependent effect; ED50 ([1]; 360 h): 47.2 mg/kg; Time [2]: 12.65 s; Ki [3]: 1.06 nM; inhibition [4]: Dose-dependent effect; ED50 ([4]; 360 h): 58.2 mg/kg; inhibition [5]: < 50%; AUC(0-t) at 24 h [6]: 54700 ng·h/mL; inhibition [7]: < 50%; inhibition [8]: < 50%; Cmax [9]: 7260 ng/mL; AUC(0-inf) [10]: 3690 ng·h/mL; Activity [11]: Dose-dependent effect; ED50 [11]: 48.4 mg/kg; inhibition [12]: < 50%
